In publication PMC6445238 (Drug Design, Development and Therapy, 2019):

Assays:
[1] = system: alpha-synuclein oligomer, total tau, phosphor-tau; assay: MAD study, PD biomarkers; format: in vivo, human
How it was run: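 Healthy male volunteers in the MAD part: young (19–45 y) or elderly (>60 y), randomized 6 active : 2 placebo per cohort, oral dosing once daily for 7 days. Blood and CSF sampled for alpha-synuclein oligomer, and CSF for total and phospho-tau, at day 1 predose and day 7, 1 h after last dose. CSF (about 2 mL) by lumbar puncture at L3–L4. Protein levels were measured by an external biomarker core.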

[2] = PD assessments with CNS scales; format: in vivo, human
[3] = 2 weeks, up to 1,000 mg/kg/day; cited from earlier work

For `Cc1nn(Cc2ccc(Br)cc2)c(C)c1NC(=O)CSc1ccccc1` [KM-819], the “Alpha-synuclein oligomer, CSF, change from baseline (day 1 predose) to day 7, mean (SD)” value (“Alpha-synuclein oligomer, CSF, change … (SD)” below) ([1]; 30 mg QD, young) was 49.94 (72.09) pg/mL, the “Alpha-synuclein oligomer, plasma, change from baseline (day 1 predose) to day 7, mean (SD)” value (from here on “Alpha-synuclein oligomer, plasma, change … (SD)”) ([1]; 30 mg QD, young) was 3,884.41 pg/mL and the “Phosphor-tau, CSF, change from baseline (day 1 predose) to day 7, mean (SD)” value (from here on “Phosphor-tau, CSF, change from baseline … (SD)”) ([1]; 30 mg QD, young) was 6.41 (19.04) pg/mL. For the same compound, the “Total tau, CSF, change from baseline (day 1 predose) to day 7, mean (SD)” value (“Total tau, CSF, change from baseline … (SD)” for short) ([1]; 30 mg QD, young) was 60.30 (64.42) pg/mL, the “Alpha-synuclein oligomer, CSF, change … (SD)” value ([1]; 100 mg QD, young) was −252.56 (643.49) pg/mL and the “Alpha-synuclein oligomer, plasma, change … (SD)” value ([1]; 100 mg QD, young) was 575.46 (18,379.46) pg/mL. The “Phosphor-tau, CSF, change from baseline … (SD)” value ([1]; 100 mg QD, young) was 0.21 (1.13) pg/mL, the “Total tau, CSF, change from baseline … (SD)” value ([1]; 100 mg QD, young) was 9.23 (15.82) pg/mL and the “Alpha-synuclein oligomer, CSF, change … (SD)” value ([1]; 200 mg QD, elderly) was 34.87 (51.42) pg/mL. The “Alpha-synuclein oligomer, plasma, change … (SD)” value ([1]; 200 mg QD, elderly) was −11,712.09 pg/mL, the “Phosphor-tau, CSF, change from baseline … (SD)” value ([1]; 200 mg QD, elderly) was 5.16 (10.88) pg/mL and the “Total tau, CSF, change from baseline … (SD)” value ([1]; 200 mg QD, elderly) was 29.30 (100.07) pg/mL. For the same compound, the “Alpha-synuclein oligomer, CSF, change … (SD)” value ([1]; 200 mg QD, young) was 0.60 (18.22) pg/mL, the “Alpha-synuclein oligomer, plasma, change … (SD)” value ([1]; 200 mg QD, young) was 3,809.51 pg/mL and the “Phosphor-tau, CSF, change from baseline … (SD)” value ([1]; 200 mg QD, young) was 4.47 (7.88) pg/mL. For the same compound, the “Total tau, CSF, change from baseline … (SD)” value ([1]; 200 mg QD, young) was −3.16 (15.01) pg/mL, the “Alpha-synuclein oligomer, CSF, change … (SD)” value ([1]; 400 mg QD, young) was 18.21 (103.83) pg/mL and the “Alpha-synuclein oligomer, plasma, change … (SD)” value ([1]; 400 mg QD, young) was −64,843.29 pg/mL. For the same compound, the “Phosphor-tau, CSF, change from baseline … (SD)” value ([1]; 400 mg QD, young) was 6.70 (11.82) pg/mL, the “Total tau, CSF, change from baseline … (SD)” value ([1]; 400 mg QD, young) was 27.86 (66.07) pg/mL and the “Bond and Lader VAS” value ([2]; SAD and MAD) was “No signs of KM-819 treatment-related effects”. For the same compound, the C-SSRS ([2]; SAD and MAD) was “no apparent treatment or cohort differences”, the K-WAIS-IV ([2]; SAD and MAD) was “no clear treatments differences” and the POMS ([2]; SAD and MAD) was “no apparent treatment or cohort differences”. The “effects on the estimated pharmacodynamic variables” value ([2]; whole study) was “No clear treatment-related effects” and the “adverse effects after repeated administration” value [3] was “did not show adverse effects”.
